Measured values published in ChEMBL document CHEMBL3414540, “Synthesis, crystal structure and effect of indeno[1,2-b]indole derivatives on prostate cancer in vitro. Potential effect against MMP-9” (Eur J Med Chem, 2015).
Converted amounts (≈) assume the structure as drawn. The source made the active and inactive calls. The rule behind the calls is not given here.

System: not listed separately
Assay: (§1) Cytotoxicity against human PC3 cells after 72 hrs by XTT assay
Assay type: functional, cell-based
Settings: PC-3, 72 h
Outline: (§2)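 Compounds in DMSO (5-100 µg/ml, final DMSO <0.2%) were added for 72 h. XTT was then added (4 h, 37°C) and formazan read at 492 nm. IC50 is the 50% viability drop versus vehicle. Three experiments, five wells each, mean ± SEM.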

SMILES	IC50 [µg/mL]
Cc1ccc(C)c(N2C3=C(C(=O)CCC3)[C@]3(O)C(=O)c4ccccc4[C@]23O)c1 (racemic)	> 100
COc1cc(N2C3=C(C(=O)CCC3)[C@]3(O)C(=O)c4ccccc4[C@]23O)cc(OC)c1OC (racemic)	> 100
Cc1cccc(N2C3=C(C(=O)CCC3)[C@]3(O)C(=O)c4ccccc4[C@]23O)c1 (racemic)	> 100
CC1(C)CC(=O)C2=C(C1)N(c1ccc(Cl)c(Cl)c1)[C@@]1(O)c3ccccc3C(=O)[C@@]21O (racemic)	10.7 (≈ 24.1 µM)
COc1cc(N2C3=C(C(=O)CC(C)(C)C3)[C@]3(O)C(=O)c4ccccc4[C@]23O)cc(OC)c1OC (racemic)	> 100
O=C1CCCC2=C1[C@]1(O)C(=O)c3ccccc3[C@]1(O)N2c1ccc(Br)cc1 (racemic)	> 100
Cc1ccccc1N1C2=C(C(=O)CCC2)[C@]2(O)C(=O)c3ccccc3[C@]12O (racemic)	> 100
COc1ccccc1N1C2=C(C(=O)CC(C)(C)C2)[C@]2(O)C(=O)c3ccccc3[C@]12O (racemic)	> 100
COc1ccc(N2C3=C(C(=O)CCC3)[C@]3(O)C(=O)c4ccccc4[C@]23O)cc1OC (racemic)	> 100

System: PC-3
Assay: as §1
Assay type: functional, cell-based
Settings: not given
Outline: as §2

SMILES	inhibition
CC1(C)CC(=O)C2=C(C1)N(c1ccc(Cl)c(Cl)c1)[C@@]1(O)c3ccccc3C(=O)[C@@]21O (racemic)	Dose-dependent effect

Molecular target: Matrix metalloproteinase-9 (Homo sapiens) (UniProt P14780)
Sequence (P14780 whole entry): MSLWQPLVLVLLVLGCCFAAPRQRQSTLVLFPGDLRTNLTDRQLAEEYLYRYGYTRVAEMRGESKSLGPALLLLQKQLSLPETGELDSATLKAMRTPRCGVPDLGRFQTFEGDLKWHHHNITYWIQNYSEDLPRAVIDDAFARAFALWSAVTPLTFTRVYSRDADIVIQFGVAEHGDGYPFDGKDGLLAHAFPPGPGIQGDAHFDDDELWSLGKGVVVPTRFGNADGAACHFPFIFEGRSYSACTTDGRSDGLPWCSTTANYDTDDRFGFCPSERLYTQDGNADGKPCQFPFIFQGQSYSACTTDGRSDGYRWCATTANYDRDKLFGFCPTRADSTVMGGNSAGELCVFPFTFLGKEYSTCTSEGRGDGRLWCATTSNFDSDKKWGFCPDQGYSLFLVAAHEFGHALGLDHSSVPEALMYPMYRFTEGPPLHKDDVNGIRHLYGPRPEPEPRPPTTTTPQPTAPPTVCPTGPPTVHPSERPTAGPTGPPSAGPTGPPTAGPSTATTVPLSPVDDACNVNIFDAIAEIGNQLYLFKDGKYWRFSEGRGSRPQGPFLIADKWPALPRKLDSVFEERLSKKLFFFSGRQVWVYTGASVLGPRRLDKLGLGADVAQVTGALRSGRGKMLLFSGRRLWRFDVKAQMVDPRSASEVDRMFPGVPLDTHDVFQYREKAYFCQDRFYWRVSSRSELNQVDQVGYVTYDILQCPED
Assay: Inhibition of MMP9 in human PC3 cells assessed as reduction in MMP-mediated gelatinolytic activity at cytotoxic IC50 level incubated for 24 hrs by zymography
Assay type: cell-based
Settings: PC-3
Outline: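 PC-3 cells at 80% confluence were washed with PBS and treated in serum-free medium (24 h, 37°C). Conditioned medium was mixed 0.75:0.25 with sample buffer lacking mercaptoethanol and run on 10% SDS gels copolymerized with gelatin (1 mg/mL). MMP-9 lysis zones were quantified as % activity relative to vehicle. Three experiments, mean ± SEM.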

SMILES	inhibition
CC1(C)CC(=O)C2=C(C1)N(c1ccc(Cl)c(Cl)c1)[C@@]1(O)c3ccccc3C(=O)[C@@]21O (racemic)	Active

System: not listed separately
Assay: Inhibition of clonogenic potential of rat MAT-LyLu cells grown on semi-soft agar medium assessed as colony formation at cytotoxic IC50 level incubated for 2 weeks post dose by crystal violet staining based light microscopy relative to control
Assay type: functional, MAT-Ly-Lu
Set-up: scale not given: the % may be the effect or the level left
Settings: not given
Outline: (§3)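 Cells (1×10^5) in RPMI with 20% FBS and 0.3% Noble agar were layered over a 0.6% agar/RPMI base, held 15 min at room temperature, then incubated 24 h at 37°C. Compound in 1 mL medium was added the next day. After 2 weeks, cells were stained with 0.01% crystal violet (18 h, 37°C). Colony number and relative size were scored by light microscopy against vehicle. Three independent experiments, mean ± SEM.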

SMILES	Activity [%]
CC1(C)CC(=O)C2=C(C1)N(c1ccc(Cl)c(Cl)c1)[C@@]1(O)c3ccccc3C(=O)[C@@]21O (racemic)	6.35

System: LNCaP
Assay: Inhibition of clonogenic potential of human LNCAP cells grown on semi-soft agar medium assessed as colony formation at cytotoxic IC50 level incubated for 2 weeks post dose by crystal violet staining based light microscopy relative to control
Assay type: functional
Set-up: scale not given: the % may be the effect or the level left
Settings: not given
Outline: as §3

SMILES	Activity [%]
CC1(C)CC(=O)C2=C(C1)N(c1ccc(Cl)c(Cl)c1)[C@@]1(O)c3ccccc3C(=O)[C@@]21O (racemic)	0

System: LNCaP
Assay: Inhibition of cell invasion of human LNCAP cells pre-treated at cytotoxic IC50 level followed by further 18 hrs incubation by matrigel coated Boyden chamber assay
Assay type: functional, cell-based
Settings: not given
Outline: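 LNCaP cells (1×10^5 cells/ml) were pretreated for 24 h, then seeded in serum-free medium onto a Matrigel-coated […] membrane over medium with 20% FBS (18 h, 37°C). Invaded cells were stained with calcein (4 µg/ml in HBSS, 1 h) and fluorescence read at 485/530 nm. Inhibition is relative to vehicle. Three independent experiments, mean ± SEM.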

SMILES	inhibition
CC1(C)CC(=O)C2=C(C1)N(c1ccc(Cl)c(Cl)c1)[C@@]1(O)c3ccccc3C(=O)[C@@]21O (racemic)	Active

System: not listed separately
Assay: Inhibition of clonogenic potential of human PC3 cells grown on semi-soft agar medium assessed as relative colony size ratio at cytotoxic IC50 level incubated for 2 weeks post dose by crystal violet staining based light microscopy (reference value: 1 +/- 0.3)
Assay type: functional, PC-3
Settings: not given
Outline: as §3

SMILES	Ratio
CC1(C)CC(=O)C2=C(C1)N(c1ccc(Cl)c(Cl)c1)[C@@]1(O)c3ccccc3C(=O)[C@@]21O (racemic)	0

System: LNCaP
Assay: Inhibition of clonogenic potential of human LNCAP cells grown on semi-soft agar medium assessed as relative colony size ratio at cytotoxic IC50 level incubated for 2 weeks post dose by crystal violet staining based light microscopy (reference value: 1 +/- 0.3)
Assay type: functional
Settings: not given
Outline: as §3

SMILES	Ratio
CC1(C)CC(=O)C2=C(C1)N(c1ccc(Cl)c(Cl)c1)[C@@]1(O)c3ccccc3C(=O)[C@@]21O (racemic)	0

System: LNCaP
Assay: Cytotoxicity against human LNCAP cells after 72 hrs by XTT assay
Assay type: functional, cell-based
Settings: not given
Outline: as §2

SMILES	IC50 [µg/mL]	inhibition
Cc1ccc(C)c(N2C3=C(C(=O)CCC3)[C@]3(O)C(=O)c4ccccc4[C@]23O)c1 (racemic)	> 100	
COc1cc(N2C3=C(C(=O)CCC3)[C@]3(O)C(=O)c4ccccc4[C@]23O)cc(OC)c1OC (racemic)	> 100	
Cc1cccc(N2C3=C(C(=O)CCC3)[C@]3(O)C(=O)c4ccccc4[C@]23O)c1 (racemic)	> 100	
CC1(C)CC(=O)C2=C(C1)N(c1ccc(Cl)c(Cl)c1)[C@@]1(O)c3ccccc3C(=O)[C@@]21O (racemic)	9.57 (≈ 21.5 µM)	Dose-dependent effect
COc1cc(N2C3=C(C(=O)CC(C)(C)C3)[C@]3(O)C(=O)c4ccccc4[C@]23O)cc(OC)c1OC (racemic)	> 100	
O=C1CCCC2=C1[C@]1(O)C(=O)c3ccccc3[C@]1(O)N2c1ccc(Br)cc1 (racemic)	> 100	
Cc1ccccc1N1C2=C(C(=O)CCC2)[C@]2(O)C(=O)c3ccccc3[C@]12O (racemic)	> 100	
COc1ccccc1N1C2=C(C(=O)CC(C)(C)C2)[C@]2(O)C(=O)c3ccccc3[C@]12O (racemic)	> 100	
COc1ccc(N2C3=C(C(=O)CCC3)[C@]3(O)C(=O)c4ccccc4[C@]23O)cc1OC (racemic)	> 100	

System: not listed separately
Assay: Inhibition of clonogenic potential of human PC3 cells grown on semi-soft agar medium assessed as colony formation at cytotoxic IC50 level incubated for 2 weeks post dose by crystal violet staining based light microscopy relative to control
Assay type: functional, PC-3
Set-up: scale not given: the % may be the effect or the level left
Settings: not given
Outline: as §3

SMILES	Activity [%]
CC1(C)CC(=O)C2=C(C1)N(c1ccc(Cl)c(Cl)c1)[C@@]1(O)c3ccccc3C(=O)[C@@]21O (racemic)	0

System: PC-3
Assay: Inhibition of EGF-induced cell migration of human PC3 cells at cytotoxic IC50 level incubated for 24 hrs in presence of EGF by light microscopy based wound healing assay
Assay type: functional
Settings: not given
Outline: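 PC-3 cells (8×10^4 per well) were grown to confluence (48 h, 37°C) and the monolayer scratched with a pipette tip. After a PBS wash, compound in fresh medium was added with […] (1 pg/ml) for 24 h. Wound area was imaged at 0 and 24 h and expressed as % closure of the original wound. Three independent experiments, mean ± SEM.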

SMILES	inhibition
CC1(C)CC(=O)C2=C(C1)N(c1ccc(Cl)c(Cl)c1)[C@@]1(O)c3ccccc3C(=O)[C@@]21O (racemic)	Active

System: not listed separately
Assay: Inhibition of clonogenic potential of rat MAT-LyLu cells grown on semi-soft agar medium assessed as relative colony size ratio at cytotoxic IC50 level incubated for 2 weeks post dose by crystal violet staining based light microscopy (reference value: 1 +/- 0.05)
Assay type: functional, MAT-Ly-Lu
Settings: not given
Outline: as §3

SMILES	Ratio
CC1(C)CC(=O)C2=C(C1)N(c1ccc(Cl)c(Cl)c1)[C@@]1(O)c3ccccc3C(=O)[C@@]21O (racemic)	0.16

System: not listed separately
Assay: (§4) Cytotoxicity against rat MAT-LyLu cells after 72 hrs by XTT assay
Assay type: functional, cell-based
Settings: MAT-Ly-Lu
Outline: as §2

SMILES	IC50 [µg/mL]
Cc1ccc(C)c(N2C3=C(C(=O)CCC3)[C@]3(O)C(=O)c4ccccc4[C@]23O)c1 (racemic)	> 100
COc1cc(N2C3=C(C(=O)CCC3)[C@]3(O)C(=O)c4ccccc4[C@]23O)cc(OC)c1OC (racemic)	> 100
Cc1cccc(N2C3=C(C(=O)CCC3)[C@]3(O)C(=O)c4ccccc4[C@]23O)c1 (racemic)	> 100
CC1(C)CC(=O)C2=C(C1)N(c1ccc(Cl)c(Cl)c1)[C@@]1(O)c3ccccc3C(=O)[C@@]21O (racemic)	5.96 (≈ 13.4 µM)
COc1cc(N2C3=C(C(=O)CC(C)(C)C3)[C@]3(O)C(=O)c4ccccc4[C@]23O)cc(OC)c1OC (racemic)	> 100
O=C1CCCC2=C1[C@]1(O)C(=O)c3ccccc3[C@]1(O)N2c1ccc(Br)cc1 (racemic)	> 100
Cc1ccccc1N1C2=C(C(=O)CCC2)[C@]2(O)C(=O)c3ccccc3[C@]12O (racemic)	> 100
COc1ccccc1N1C2=C(C(=O)CC(C)(C)C2)[C@]2(O)C(=O)c3ccccc3[C@]12O (racemic)	> 100
COc1ccc(N2C3=C(C(=O)CCC3)[C@]3(O)C(=O)c4ccccc4[C@]23O)cc1OC (racemic)	> 100

System: MAT-Ly-Lu
Assay: as §4
Assay type: functional, cell-based
Settings: not given
Outline: as §2

SMILES	inhibition
CC1(C)CC(=O)C2=C(C1)N(c1ccc(Cl)c(Cl)c1)[C@@]1(O)c3ccccc3C(=O)[C@@]21O (racemic)	Dose-dependent effect
